ChEMBL document CHEMBL4152200, “Targeting the entrance channel of NNIBP: Discovery of diarylnicotinamide 1,4-disubstituted 1,2,3-triazoles as novel HIV-1 NNRTIs with high potency against wild-type and E138K mutant virus” (Eur J Med Chem, 2018)

Columns and labels:
[1] = (§1) Cytotoxicity against human MT4 cells assessed as decrease in cell viability after 5 days by MTT assay; format: cell-based; conditions: MT4 cells
How it was run: (§2)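 Mock-infected MT-4 cells, exponentially growing, seeded with compound in culture medium without virus; run in parallel with the antiviral assay. Viability read spectrophotometrically by MTT reduction five days later.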

[2] = system: Human immunodeficiency virus 1; experiment: Antiviral activity against HIV1 harboring reverse transcriptase E138K mutant infected in human MT4 cells assessed as inhibition of viral replication after 5 days by MTT assay; format: functional, organism-based; conditions: Human immunodeficiency virus 1, MT4, 120 h
[3] = system: Human immunodeficiency virus 1; experiment: Resistance factor, ratio of EC50 for HIV1 harboring reverse transcriptase F227L/V106A mutant to EC50 for wild-type HIV-1 3B; format: functional
How it was run: (§3)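 Resistance fold is EC₅₀ against the mutant strain divided by EC₅₀ against WT IIIB. Both EC₅₀ values come from the 5-day MTT protection assay in MT-4 cells infected with 100–300 CCID₅₀ of virus.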

[4] = system: Human immunodeficiency virus 1; experiment: Antiviral activity against wild-type HIV-1 3B infected in human MT4 cells assessed as inhibition of viral replication after 5 days by MTT assay; format: functional, organism-based; conditions: Human immunodeficiency virus 1, 3B, MT4, 120 h
[5] = system: Human immunodeficiency virus 1; experiment: Resistance factor, ratio of EC50 for HIV1 harboring reverse transcriptase E138K mutant to EC50 for wild-type HIV-1 3B; format: functional; how it was run: as §3
[6] = molecular target: Human immunodeficiency virus type 1 reverse transcriptase (Human immunodeficiency virus 1, UniProt Q72547); experiment: Inhibition of wild-type HIV1 reverse transcriptase assessed as decrease in digoxigenin and biotin-dUTP incorporation in to DNA using poly(A)/oligo(dT)15 as template/primer after 1 hr by ELISA
How it was run: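 Kit ELISA on wild-type HIV-1 RT with poly(A)·oligo(dT)15 as template/primer and digoxigenin- and biotin-labelled dUTP. Incorporated label detected with peroxidase-conjugated anti-digoxigenin antibody and ABTS substrate. IC₅₀ is the concentration inhibiting biotin-dUTP incorporation by 50%.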

[7] = system: Human immunodeficiency virus 1; experiment: Antiviral activity against HIV1 harboring reverse transcriptase Y188L mutant infected in human MT4 cells assessed as inhibition of viral replication after 5 days by MTT assay; format: functional, organism-based; conditions: Human immunodeficiency virus 1, MT4, 120 h
How it was run: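 MT-4 cells in exponential growth, resuspended into wells holding HIV-1 stock (IIIB, RES056 K103N/Y181C, F227L/V106A, L100I, K103N, E138K, Y181C or Y188L) at 100–300 CCID₅₀, or into mock-infected wells. Viability read by MTT reduction to formazan, measured spectrophotometrically 5 days post-infection. EC₅₀ is the concentration giving 50% protection against virus-induced cytotoxicity.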

[8] = system: Human immunodeficiency virus 1; experiment: Resistance factor, ratio of EC50 for HIV1 harboring reverse transcriptase K103N mutant to EC50 for wild-type HIV-1 3B; format: functional; how it was run: as §3
[9] = Selectivity index, ratio of CC50 for human MT4 cells to EC50 for HIV1 harboring reverse transcriptase K103N mutant; format: toxicity; conditions: read-out: Ratio CC50/EC50
How it was run: (§4)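 SI is CC₅₀ divided by EC₅₀, both by MTT after 5 days in MT-4 cells. CC₅₀ comes from mock-infected cultures run in parallel and is the concentration reducing their viability by 50%. EC₅₀ comes from cultures infected with the given mutant strain at 100–300 CCID₅₀.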

[10] = Selectivity index, ratio of CC50 for human MT4 cells to EC50 for HIV1 harboring reverse transcriptase E138K mutant; format: toxicity; conditions: read-out: Ratio CC50/EC50; how it was run: as §4
[11] = system: Human immunodeficiency virus 1; experiment: Antiviral activity against HIV1 harboring reverse transcriptase K103N mutant infected in human MT4 cells assessed as inhibition of viral replication after 5 days by MTT assay; format: functional, organism-based; conditions: Human immunodeficiency virus 1, MT4, 120 h
[12] = Selectivity index, ratio of CC50 for human MT4 cells to EC50 for HIV1 harboring reverse transcriptase F227L/V106A mutant; format: toxicity; conditions: read-out: Ratio CC50/EC50; how it was run: as §4
[13] = system: Human immunodeficiency virus 1; experiment: Antiviral activity against HIV1 harboring reverse transcriptase F227L/V106A double mutant infected in human MT4 cells assessed as inhibition of viral replication after 5 days by MTT assay; format: functional, organism-based; conditions: Human immunodeficiency virus 1, MT4, 120 h
[14] = system: Human immunodeficiency virus 1; experiment: Antiviral activity against HIV-1 RES056 harboring reverse transcriptase K103N/Y181C double mutant infected in human MT4 cells assessed as inhibition of viral replication after 5 days by MTT assay; format: functional, organism-based; conditions: Human immunodeficiency virus 1, RES056, MT4, 120 h
[15] = system: Human immunodeficiency virus 1; experiment: Antiviral activity against HIV1 harboring reverse transcriptase Y181C mutant infected in human MT4 cells assessed as inhibition of viral replication after 5 days by MTT assay; format: functional, organism-based; conditions: Human immunodeficiency virus 1, MT4, 120 h
TZM = experiment: Cytotoxicity against human TZM-bl cells by CytoTox-Glo reagent-based assay; format: cell-based
How it was run: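 TZM-bl cells exposed to compound at various concentrations. Cytotoxicity measured by CytoTox-Glo assay.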

[16] = system: Human immunodeficiency virus 1; experiment: Resistance factor, ratio of EC50 for HIV1 harboring reverse transcriptase L100I mutant to EC50 for wild-type HIV-1 3B; format: functional; how it was run: as §3
[17] = system: Human immunodeficiency virus 1; experiment: Antiviral activity against HIV1 harboring reverse transcriptase L100I mutant infected in human MT4 cells assessed as inhibition of viral replication after 5 days by MTT assay; format: functional, organism-based; conditions: Human immunodeficiency virus 1, MT4, 120 h
[18] = Selectivity index, ratio of CC50 for human MT4 cells to EC50 for HIV1 harboring reverse transcriptase L100I mutant; format: toxicity; conditions: read-out: Ratio CC50/EC50; how it was run: as §4
[19] = Selectivity index, ratio of CC50 for human TZM-bl cells to EC50 for wild-type HIV-1 NL4-3 infected in human TZM-bl cells; format: toxicity, cell-based; conditions: read-out: Ratio CC50/EC50
How it was run: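 SI is CC₅₀ divided by EC₅₀ in TZM-bl cells. CC₅₀ from CytoTox-Glo assay, averaged from two independent tests. EC₅₀ from single-round infection with 800 TCID₅₀ NL4-3, luciferase luminescence read at 2 days and expressed relative to virus controls.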

[20] = system: Human immunodeficiency virus 1; experiment: Resistance factor, ratio of EC50 for HIV1 harboring reverse transcriptase Y188L mutant to EC50 for wild-type HIV-1 3B; format: functional; how it was run: as §3
MT4 = experiment: as §1; format: cell-based; conditions: mt4, 120 h; how it was run: as §2
[21] = system: Human immunodeficiency virus 1; experiment: Resistance factor, ratio of EC50 for HIV1 harboring reverse transcriptase Y181C mutant to EC50 for wild-type HIV-1 3B; format: functional; how it was run: as §3
[22] = Selectivity index, ratio of CC50 for human MT4 cells to EC50 for HIV1 harboring reverse transcriptase Y188L mutant; format: toxicity; conditions: read-out: Ratio CC50/EC50; how it was run: as §4
[23] = Selectivity index, ratio of CC50 for human MT4 cells to EC50 for HIV1 harboring reverse transcriptase Y181C mutant; format: toxicity; conditions: read-out: Ratio CC50/EC50; how it was run: as §4
[24] = system: Human immunodeficiency virus 1; experiment: Antiviral activity against wild-type HIV-1 NL4-3 infected in human TZM-bl cells assessed as inhibition of viral replication after 2 days by bright Glo-luciferase reporter gene assay; format: functional, organism-based; conditions: Human immunodeficiency virus 1, NL4-3, TZM-bl, 48 h
How it was run: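 TZM-bl cells infected with 800 TCID₅₀ of NL4-3 in the presence of a range of compound concentrations; single-round infection. After 2 days medium removed, Bright-Glo added and luminescence read. EC₅₀ is the concentration giving a 50% fall in relative light units relative to virus-control wells. Mean ± SD from at least triplicate.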

[25] = Selectivity index, ratio of CC50 for human MT4 cells to EC50 for wild-type HIV1 3B; format: toxicity; conditions: read-out: Ratio CC50/EC50
How it was run: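 Wild-type HIV-1 IIIB at 100–300 CCID50 added to MT-4 cells with compound, with mock-infected wells in parallel. MTT viability was read at day 5. […] SI = CC50/EC50.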

[26] = Selectivity index, ratio of CC50 for human MT4 cells to EC50 for HIV-1 RES056 harboring reverse transcriptase K103N/Y181C double mutant infected in human MT4 cells; format: toxicity, cell-based; conditions: read-out: Ratio CC50/EC50; how it was run: as §4

Row | SMILES | EC50 [2] [nM] | Ratio EC50 [3] | EC50 [4] [nM] | Ratio EC50 [5] | EC50 [7] [nM] | Ratio EC50 [8] | selectivity ratio [9] | selectivity ratio [10] | EC50 [11] [nM] | selectivity ratio [12] | EC50 [13] [nM] | EC50 [14] [nM] | EC50 [15] [nM] | Ratio EC50 [16] | EC50 [17] [nM] | selectivity ratio [18] | Ratio EC50 [20] | CC50 (MT4) [nM] | Ratio EC50 [21] | selectivity ratio [22] | further results
1 | O=C1Nc2ccc(Cl)cc2[C@@](C#CC2CC2)(C(F)(F)F)O1 [EFAVIRENZ] | – | – | – | – | – | – | – | – | – | – | – | – | – | – | – | – | – | – | – | – | CC50 at 120 h [1]: > 6340 nM
2 | Cc1cc(C)c(Oc2cc(Nc3ccc(C#N)cc3)ncc2C(=O)NCc2cn(CC(=O)N3CCOCC3)nn2)c(C)c1 | 27 | 30.5 | 20 | 1.4 | 7160 | 19 | 473 | 6800 | 380 | 297 | 610 | 15700 | 240 | 306.5 | 6130 | 30 | 358 | 181000 | 12 | 25 | IC50 [6]: 1570 nM; CC50 (TZM): > 215000 nM; selectivity ratio [19]: > 10.8; selectivity ratio [23]: 761; EC50 [24]: 20 nM
3 | Cc1cc(C)c(Oc2cc(Nc3ccc(C#N)cc3)ncc2C(=O)NCc2cn(CCCO)nn2)c(C)c1 | 39 | 21.1 | 37 | 1.1 | 3170 | 11.1 | 62 | 651 | 410 | 32 | 780 | 5230 | 230 | 52.7 | 1950 | 13 | 85.7 | 25200 | 6.2 | 8 | selectivity ratio [25]: 678; selectivity ratio [26]: 5; selectivity ratio [23]: 109
4 | Cc1cc(C)c(Oc2cc(Nc3ccc(C#N)cc3)ncc2C(=O)NCc2cn(CC(N)=O)nn2)c(C)c1 | 150 | 10.5 | 172 | 0.9 | 4460 | 6 | 23 | 159 | 1030 | 13 | 1800 | 5330 | 830 | 20.5 | 3520 | 7 | 25.9 | 24000 | 4.8 | 5 | selectivity ratio [25]: 139; selectivity ratio [26]: 5; selectivity ratio [23]: 29
5 | CC(=O)Cn1cc(CNC(=O)c2cnc(Nc3ccc(C#N)cc3)cc2Oc2c(C)cc(C)cc2C)nn1 | 26 | 20.3 | 29 | 0.9 | 3200 | 9 | 73 | 756 | 260 | 33 | 590 | 2210 | 160 | 34.5 | 1000 | 19 | 110.3 | 19400 | 5.5 | 6 | selectivity ratio [25]: 670; selectivity ratio [26]: 9; selectivity ratio [23]: 123
6 | Cc1cc(C)c(Oc2cc(Nc3ccc(C#N)cc3)ncc2C(=O)NCc2cn(CC(=O)N3CCCC3)nn2)c(C)c1 | 14 | 12 | 20 | 0.7 | 1480 | 13.5 | 214 | 4190 | 270 | 245 | 240 | 1430 | 85 | 48 | 960 | 60 | 74 | 58100 | 4.3 | 39 | selectivity ratio [25]: 2900; IC50 [6]: 2700 nM; CC50 (TZM): > 221000 nM; selectivity ratio [19]: > 9.2; selectivity ratio [23]: 686; EC50 [24]: 24 nM
7 | Cc1ccnc2c1NC(=O)c1cccnc1N2C1CC1 [NEVIRAPINE] | – | – | 260 | – | – | – | – | – | – | – | – | > 15000 | – | – | – | – | – | – | – | – | CC50 at 120 h [1]: > 15000 nM
8 | Cc1cc(/C=C/C#N)cc(C)c1Nc1ccnc(Nc2ccc(C#N)cc2)n1 [RILPIVIRINE] | – | – | – | – | – | – | – | – | – | – | – | – | – | – | – | – | – | – | – | – | CC50 (TZM): > 341000 nM
